From PubChem
Compounds with a hit are over-represented: about 1.5% of the library has one in this group of screens.
CXCR6 block – inhibitors of human CXCR6 receptor; O00574; CHO-K1 PathHunter CXCR6 beta-arrestin, luminescence; inhibition, % at 20 µM; 360,000 compounds, 0.36% hits; AID 602244; in the data active means inhibition above about 34%, passing the limit was not always enough;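 further: antagonist mode with CXCL16 agonist at 10 nM final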
APJ antag – antagonists of human APJ apelin receptor. P35414. CHO-K1 APJ beta-arrestin complementation, luminescence. inhibition, % at 20 µM. 330,000 compounds, 0.32% hits;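 active means inhibition above about 40% at 20 µM, limit read from the data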;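 further: cells challenged with 10 nM apelin-13 agonist together with compound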
Target sequence (P35414 whole entry, looked up): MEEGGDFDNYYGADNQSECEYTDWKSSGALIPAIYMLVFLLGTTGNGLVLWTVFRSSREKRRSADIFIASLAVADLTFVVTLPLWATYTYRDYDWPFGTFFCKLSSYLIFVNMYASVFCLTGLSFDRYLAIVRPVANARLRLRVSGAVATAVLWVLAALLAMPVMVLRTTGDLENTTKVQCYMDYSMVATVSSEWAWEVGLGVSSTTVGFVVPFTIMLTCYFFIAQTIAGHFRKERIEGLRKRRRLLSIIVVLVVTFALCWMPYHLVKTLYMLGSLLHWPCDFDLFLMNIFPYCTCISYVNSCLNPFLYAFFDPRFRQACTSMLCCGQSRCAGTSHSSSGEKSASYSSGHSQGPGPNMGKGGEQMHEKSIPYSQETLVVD
APJ ag – activates the human apelin receptor APJ | P35414 | AID 2520 | 330,000 compounds, 0.11% hits | activation, % at 20 µM | CHO-K1 APJ PathHunter beta-arrestin, luminescence; 0% DMSO wells, 100% apelin;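 active means activation more than six SD over the plate average, tested at 20 µM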
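Assay system – PathHunter CHO-K1 APJ (AGTRL-1) beta-arrestin reporter cells · Compound – one dose, 20 µM compound, 1% DMSO · Timing – compound 90 min 25 °C, reagent 1 h · Measured by – luminescence from split beta-galactosidase complementation, Galacton Star/Emerald II substrate · Measure – beta-arrestin recruitment to APJ as agonist activity, luminescent signal · Benchmarks – DMSO vs Apelin-13 10 nM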
CCR6 antag – blocks CCL20-driven beta-arrestin recruitment at human CCR6; CHO-K1 CCR6 PathHunter beta-arrestin, luminescence, CCL20-stimulated; inhibition, % at 20 µM; 340,000 compounds, 0.49% hits; P51684;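 active means compounds whose inhibition of the agonist-driven luminescence signal at 20 µM reaches about 50%, limit read from the data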;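 further: cells stimulated with CCL20 at 14 nM final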
EBI2 block – blocks human EBI2 receptor beta-arrestin signaling; P32249; AID 651636; inhibition, % at 5 µM; EBI2 beta-arrestin recruitment, luminescence, 7a,25-OHC stimulated; 360,000 compounds, 0.81% hits; in the data active means inhibition above about 38%;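 further: enzyme fragment complementation signal reports receptor beta-arrestin coupling in cells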
Numbers stand for hits; n = inactive; x = no result given.

SMILES | CXCR6 block | APJ antag | APJ ag | CCR6 antag | EBI2 block
Cn1c(=O)c(=O)n(C)c2cc(S(=O)(=O)NCCOc3ccccc3Cl)ccc21 | n | 40 | n | n | n
CN(N=Cc1ccccc1O)c1ccc2ccccc2n1 | n | x | x | x | n
O=C(N/N=C/c1ccccc1O)NC12CC3CC(CC(C3)C1)C2 | n | n | n | n | n
O=[N+]([O-])c1ccccc1S(=O)(=O)N1CCSCC1 | n | n | n | n | n
Cc1ccc2oc(=O)c3cnn(CC(=O)N4CCN(c5ccccc5)CC4)c3c2c1 | n | n | n | n | n
COc1ccc(S(=O)(=O)NCCc2c[nH]c3ccc(C)cc23)cc1 | n | n | n | n | n
CCOC(=O)C1CCCN(C(=O)Cn2sc3nc(C)cc(C)c3c2=O)C1 (configuration not stated) | n | n | n | 67 | n
Cc1cc(C)c(S(=O)(=O)c2ccccc2C(C)C)c(=O)[nH]1 | n | x | x | n | n
COc1cc(OC)cc(-c2nc3ccccc3c(=O)n2OC(=O)c2ccc(C)c(C)c2)c1 | n | n | 11 | n | n
COc1cc(C(=O)NC(C(=O)Nc2cccc(C(C)=O)c2)C(C)C)cc(OC)c1OC (configuration not stated) | n | n | n | n | n
CCCN(CCC)S(=O)(=O)c1ccc(Cl)c(OC)c1 | n | n | n | n | n
CC(=O)N1CCC(C(=O)c2ccc(Cl)cc2)CC1 | n | n | n | n | n
Cc1ccc(S(=O)(=O)N2CC3C(=O)C[C@@H](c4ccccc4)N(S(=O)(=O)c4ccccc4Cl)C3CC2c2ccccc2)cc1 (some centres not stated) | x | x | x | x | n
CC1CCN(c2nc(/C=C/c3ccccc3)nc3ccccc23)CC1 | n | n | n | n | n
Cc1cc(NCc2ccccn2)n2nc(C)c(-c3ccc(Cl)cc3)c2n1 | n | n | n | 51 | n
CCOc1ccc(N(CC(=O)NCc2cccc(OC)c2)S(=O)(=O)c2c(C)noc2C)cc1 | n | n | n | n | n
CCOC(=O)c1ccc(N/N=C/c2cc(Br)cc([N+](=O)[O-])c2O)cc1 | 52 | n | n | 60 | n
COc1cc(N=Nc2cccc(S(N)(=O)=O)c2)c2ccccc2c1N | n | x | x | 67 | n
CCN1CCN(CC(=O)N2N=C(c3cccs3)CC2c2ccc(OC)c(OC)c2)C(=O)C1=O (configuration not stated) | n | n | n | n | n
CCN(CC)c1ccc(/C=N/N=C(c2ccccc2)c2ccccc2)c(O)c1 | n | n | n | n | 66
Cc1ccc(CNc2oc(COc3ccccc3Cl)nc2C#N)cc1 | n | n | n | n | 47
COc1cccc(CNc2cc(CSc3ccc(Cl)cc3)nc(C)n2)c1 | n | n | n | n | 49.2
O=[N+]([O-])c1cc(Cl)cc(/C=N\Nc2ccccn2)c1O | 78.4 | n | n | 73.7 | n
CC1(C)OC(c2ccccc2)=C/C(=C/C=C2C(=O)c3ccccc3C2=O)O1 | 46.3 | n | n | 59.2 | n
Cc1ccsc1C=Nc1ccc(O)cc1 | n | n | n | n | 45
SMILES | CXCR6 block | APJ antag | APJ ag | CCR6 antag | EBI2 block
COc1ccc(/C=N/NC(=O)CC#N)cc1Oc1nc(Cl)ncc1F | n | n | n | n | n
COc1cc2c(cc1OC)C(c1cccc([N+](=O)[O-])c1)NC(=O)C2 (configuration not stated) | n | n | n | n | n
COc1ccc(NC(=O)c2cc(-c3sc(NC(=O)c4ccccc4)nc3C)n(Cc3ccccc3)n2)cc1 | x | x | x | x | n
CC12CCC(C)(O1)C1C(=O)N(c3nccs3)C(=O)C12 (configuration not stated) | n | x | x | n | n
CC1CCc2c(sc(NC(=O)c3ccc(-c4ccccc4[N+](=O)[O-])o3)c2C#N)C1 (configuration not stated) | n | n | n | 58 | n
CCCOc1ccc(C(=O)NNC(=S)NC(=O)c2ccco2)cc1 | n | n | n | 70.0 | n
CC(C)Cn1c(N)c(C(=O)CSc2nc3ccccc3c(=O)n2CCCN2CCOCC2)c(=O)n(C)c1=O | x | n | n | x | x
CCOc1ccc(Nc2ccc(N)c(S(=O)(=O)O)c2)cc1 | n | x | x | n | n
N=C1SC(c2ccccc2)C(=O)N1c1ncc(Cc2ccccc2)s1 (configuration not stated) | n | n | n | n | n
CCCc1sc(N/N=C/c2ccccn2)nc1-c1ccc(F)cc1 | n | n | n | 69 | n
COc1cccc(CNc2ccc(C)c(Cl)c2)c1 | n | n | n | n | n
Oc1ccc(/C=N/NC(=S)NC2CC3CCC2C3)cc1 (configuration not stated) | n | n | n | n | 48.7
CC(C)(C)C1=CC(=Nc2ccccc2N)C=C(C(C)(C)C)C1=O | n | n | n | 67.4 | n
CCCCN(C(=O)CCCSc1nc2ccccc2[nH]1)c1c(N)n(Cc2ccccc2)c(=O)[nH]c1=O | n | n | n | n | n
Cc1ccc(CCNC(=O)C2CCC(CNc3c(N4CCC(C)CC4)c(=O)c3=O)CC2)cc1 (configuration not stated) | n | n | n | n | n
C1=C\CCC2(OCCO2)C2(CC/1)OCCO2 | n | x | x | x | n
CCN1C(=O)c2ccc(C(=O)NCc3ccc4c(c3)OCO4)cc2C1=O | n | n | n | n | n
COc1ccc(NC(=S)N2CCC(C(=O)c3ccc(F)cc3)CC2)cc1 | n | x | x | n | n
N#C/C(=C(/O)CCl)c1nc2ccccc2[nH]1 | n | 53 | n | n | n
CCOc1ccc(N(CC(=O)NC(C(C)C)C(C)C)S(=O)(=O)c2ccc(OC)c(OC)c2)cc1 | n | n | n | n | n
Cc1ccccc1N1C(=O)CC(Sc2nnc(-c3ccccc3)o2)C1=O (configuration not stated) | 52 | n | n | x | n
COCC#Cc1cnc2c(c1)C(=O)N([C@H](C)CO)C[C@H](C)[C@@H](CN(C)S(=O)(=O)c1ccccc1)O2 | n | x | x | x | n
Cc1ccccc1NC(=S)NC(=O)c1cc(-c2ccccc2)nc2ccccc12 | n | n | n | 55.6 | n
O=C(CCC(=O)OCC(=O)c1ccc(Br)cc1)NC1CCCCC1 | n | n | n | n | n
CN(C(=O)COC(=O)COc1ccc(Cl)cc1)C1CCCCC1 | n | n | n | n | n
SMILES | CXCR6 block | APJ antag | APJ ag | CCR6 antag | EBI2 block
Cc1[nH]n(-c2ccccc2)c(=O)c1N=Nc1c(O)cc(S(=O)(=O)N(C)C)c2ccccc12 | n | n | n | 68 | n
O=c1oc2ccccc2c(Cl)c1CN1CCCCC1 | 96 | 87 | n | 92 | n
O=C1C2C(C(=O)N1/N=C/c1cc(Br)cc([N+](=O)[O-])c1O)C1C=CC2C12CC2 (configuration not stated) | n | n | n | 52 | n
C=CCS/C(N)=N\N=C\c1cc(Br)cc([N+](=O)[O-])c1O | 34 | n | n | 62 | n
O=C(Nc1cc(Cl)cc2c1-c1ccc(Cl)cc1C2O)C(Cl)Cl (configuration not stated) | n | x | x | n | 44.1
CN(/N=C/c1cc(Br)cc(Br)c1O)c1cccc(C(F)(F)F)n1 | 58 | n | n | x | n
O=C(CN1CCOCC1)Nc1ccc(Cl)cn1 | n | n | n | n | n
CC(=O)n1cc(Nc2ccc([N+](=O)[O-])cc2)c2ccccc21 | n | 42.4 | n | n | n
O=C(NNC(=O)C1[C@H]2CCCC[C@@H]12)Nc1cccc2ccccc12 (some centres not stated) | n | n | n | n | n
